Calls of active or inactive are those of the source. The rule behind the calls is not given here.
Columns and labels:
SW480 [1] = assay: Cytotoxicity against human SW480 cells assessed as growth inhibition at 25 uM measured after 72 hrs by MTT assay; format: functional
Summary of the method: (§1)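 Log-phase cells were plated in duplicate at 2500–4000 cells/well in DMEM with 10% FBS, glutamine and antibiotics, at 37 °C under 5% CO2. Drug was added 24 h after plating from a 40 mM DMSO stock, to a final 25 μM. After 72 h exposure, MTT was read at 540 nm and % growth inhibition was calculated, with 100% meaning total growth inhibition.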

MCF7 [2] = assay: Cytotoxicity against human MCF7 cells assessed as growth inhibition at 25 uM measured after 72 hrs by MTT assay; format: functional; summary of the method: as §1
BE(2)-C = assay: Cytotoxicity against human BE(2)-C cells assessed as growth inhibition at 25 uM measured after 72 hrs by MTT assay; format: functional; summary of the method: as §1
DU-145 [3] = assay: Cytotoxicity against human DU145 cells assessed as growth inhibition at 25 uM measured after 72 hrs by MTT assay; format: functional, cell-based; summary of the method: as §1
A-431 [4] = assay: Cytotoxicity against human A431 cells assessed as growth inhibition at 25 uM measured after 72 hrs by MTT assay; format: functional, cell-based; summary of the method: as §1
MIA = assay: Cytotoxicity against human MIA cells assessed as growth inhibition at 25 uM measured after 72 hrs by MTT assay; format: functional; summary of the method: as §1
HT-29 [5] = assay: Cytotoxicity against human HT-29 cells assessed as growth inhibition at 25 uM measured after 72 hrs by MTT assay; format: functional, cell-based; summary of the method: as §1
SMA = assay: Cytotoxicity against mouse SMA cells assessed as growth inhibition at 25 uM measured after 72 hrs by MTT assay
A2780 [6] = assay: Cytotoxicity against human A2780 cells assessed as growth inhibition at 25 uM measured after 72 hrs by MTT assay; format: functional; summary of the method: as §1
SJ-G2 = assay: Cytotoxicity against human SJ-G2 cells assessed as growth inhibition at 25 uM measured after 72 hrs by MTT assay; format: functional, cell-based; summary of the method: as §1
NCI-H460 = assay: Cytotoxicity against human H460 cells assessed as growth inhibition at 25 uM measured after 72 hrs by MTT assay; format: functional, cell-based; summary of the method: as §1
HT-29 [7] = assay: Cytotoxicity against human HT-29 cells assessed as growth inhibition measured after 72 hrs by MTT assay; format: functional; settings: HT-29, 72 h
Summary of the method: (§2)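 Cells in log phase were seeded in duplicate at 2500–4000 cells/well in supplemented DMEM (37 °C, 5% CO2). Drug from a 40 mM DMSO stock was added on day 0, 24 h post-plating. Read-out was MTT absorbance at 540 nm after 72 h.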

SW480 [8] = assay: Cytotoxicity against human SW480 cells assessed as growth inhibition measured after 72 hrs by MTT assay; format: functional; settings: SW480, 72 h; summary of the method: as §2
[9] = Cytotoxicity against human MIA cells assessed as growth inhibition measured after 72 hrs by MTT assay; format: functional; summary of the method: as §2
[10] = Cytotoxicity against human SJ-G2 cells assessed as growth inhibition measured after 72 hrs by MTT assay; format: functional; settings: SJ-G2, 72 h; summary of the method: as §2
[11] = Cytotoxicity against human BE(2)-C cells assessed as growth inhibition measured after 72 hrs by MTT assay; format: functional; summary of the method: as §2
MCF7 [12] = assay: Cytotoxicity against human MCF7 cells assessed as growth inhibition measured after 72 hrs by MTT assay; format: functional; settings: MCF7, 72 h; summary of the method: as §2
[13] = Cytotoxicity against human H460 cells assessed as growth inhibition measured after 72 hrs by MTT assay; format: functional; settings: NCI-H460, 72 h; summary of the method: as §2
[14] = Cytotoxicity against mouse SMA cells assessed as growth inhibition measured after 72 hrs by MTT assay
A2780 [15] = assay: Cytotoxicity against human A2780 cells assessed as growth inhibition measured after 72 hrs by MTT assay; format: functional; settings: A2780, 72 h; summary of the method: as §2
DU-145 [16] = assay: Cytotoxicity against human DU145 cells assessed as growth inhibition measured after 72 hrs by MTT assay; format: functional; settings: DU-145, 72 h; summary of the method: as §2
A-431 [17] = assay: Cytotoxicity against human A431 cells assessed as growth inhibition measured after 72 hrs by MTT assay; format: functional; settings: A-431, 72 h; summary of the method: as §2

Structure (SMILES)	growth inhibition (GI) (SW480 [1])	growth inhibition (GI) (MCF7 [2])	growth inhibition (GI) (BE(2)-C)	growth inhibition (GI) (DU-145 [3])	growth inhibition (GI) (A-431 [4])	growth inhibition (GI) (MIA)	growth inhibition (GI) (HT-29 [5])	growth inhibition (GI) (SMA)	growth inhibition (GI) (A2780 [6])	growth inhibition (GI) (SJ-G2)	growth inhibition (GI) (NCI-H460)	other results
N#C/C(=C\c1ccc(O)cc1)C(=O)c1ccc[nH]1	inactive	inactive	inactive	inactive	inactive	inactive	inactive	inactive	inactive	inactive	inactive	–
N#C/C(=C\c1ccc(Cl)c(Cl)c1)C(=O)c1ccc[nH]1	inactive	inactive	inactive	inactive	inactive	inactive	inactive	inactive	inactive	inactive	inactive	–
N#C/C(=C\c1ccc(O)cc1)C(=O)c1c[nH]c2ccccc12	inactive	inactive	inactive	inactive	inactive	inactive	inactive	inactive	inactive	inactive	inactive	–
N#C/C(=C\c1ccc([N+](=O)[O-])cc1)C(=O)c1ccc[nH]1	inactive	inactive	inactive	inactive	inactive	inactive	inactive	inactive	inactive	inactive	inactive	–
N#C/C(=C\c1ccc(C(F)(F)F)cc1)C(=O)c1c[nH]c2ccccc12	inactive	inactive	inactive	inactive	inactive	inactive	inactive	inactive	inactive	inactive	inactive	–
Cc1ccc(/C=C(\C#N)C(=O)c2c[nH]c3ccccc23)cc1	inactive	inactive	inactive	inactive	inactive	inactive	inactive	inactive	inactive	inactive	inactive	–
N#C/C(=C\c1ccc(Cl)cc1)C(=O)c1c[nH]c2ccccc12	inactive	inactive	inactive	inactive	inactive	inactive	inactive	inactive	inactive	inactive	inactive	–
N#C/C(=C\c1ccc2ccccc2c1)C(=O)c1c[nH]c2ccccc12	inactive	–	inactive	inactive	inactive	inactive	inactive	inactive	inactive	inactive	inactive	inhibition of growth at 25 µM (MCF7 [2]; MCF7, 72 h, read-out: GI): 40%
N#C/C(=C\c1ccc(O)cc1)C(=O)NCc1ccc(Cl)c(Cl)c1	inactive	inactive	inactive	inactive	inactive	inactive	inactive	inactive	inactive	inactive	inactive	–
N#C/C(=C\c1ccc2ccccc2c1)C(=O)c1ccc[nH]1	inactive	inactive	inactive	inactive	inactive	inactive	inactive	inactive	inactive	inactive	inactive	–
COc1ccc(/C=C(\C#N)C(=O)NCc2ccc(OC)cc2)cc1	inactive	inactive	inactive	inactive	inactive	inactive	inactive	inactive	inactive	inactive	inactive	–
N#C/C(=C\c1ccc(C(F)(F)F)cc1)C(=O)c1ccc[nH]1	inactive	inactive	inactive	inactive	inactive	inactive	inactive	inactive	inactive	inactive	inactive	–
COc1ccc(CNC(=O)/C(C#N)=C/c2ccc(O)cc2)cc1	inactive	inactive	inactive	inactive	inactive	inactive	inactive	inactive	inactive	inactive	inactive	–
COc1ccc(CNC(=O)/C(C#N)=C/c2ccc(CO)o2)cc1	inactive	inactive	inactive	inactive	inactive	inactive	inactive	inactive	inactive	inactive	inactive	–
Cc1ccc(/C=C(\C#N)C(=O)NCc2ccc(Cl)c(Cl)c2)cc1	inactive	inactive	inactive	inactive	inactive	inactive	inactive	inactive	inactive	inactive	inactive	–
COc1ccc(CNC(=O)/C(C#N)=C/c2ccccc2)cc1	–	–	–	–	–	–	–	–	–	–	–	GI50 (HT-29 [7]): 9 µM; GI50 (SW480 [8]): 14 µM; GI50 [9]: 24 µM; GI50 [10]: 17 µM; GI50 [11]: 15 µM; GI50 (MCF7 [12]): 18 µM; GI50 [13]: 18 µM; GI50 [14]: 16 µM; GI50 (A2780 [15]): 9 µM; GI50 (DU-145 [16]): 13 µM; GI50 (A-431 [17]): 9 µM
COc1ccc(CNC(=O)/C(C#N)=C/c2cc(Br)co2)cc1	–	–	–	–	–	–	–	–	–	–	–	GI50 (HT-29 [7]): 36 µM; GI50 (SW480 [8]): > 100 µM; GI50 [9]: 65 µM; GI50 [10]: 23 µM; GI50 [11]: 36 µM; GI50 (MCF7 [12]): 20 µM; GI50 [13]: > 100 µM; GI50 [14]: > 100 µM; GI50 (A2780 [15]): 28 µM; GI50 (DU-145 [16]): 61 µM; GI50 (A-431 [17]): 14 µM

Source: ChEMBL document CHEMBL2331240, “Focused library development of 2-phenylacrylamides as broad spectrum cytotoxic agents” (2013)
